Tests used:
MDA-MB-435 = experiment: Cytotoxicity against human MDA-MB-435 cells assessed as cell growth at 10^-5 M after 48 hrs by SRB assay; assay type: functional; conditions: MDA-MB-435, 48 h, read-out: Activity
Summary of the method: (§1)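 NCI 60 single-dose screen at 10^-5 M. Cells in RPMI 1640 with 5% FBS and 2 mM L-glutamine, preincubated 24 h at 37 °C/5% CO2. Drug from DMSO stock, then 48 h exposure. TCA fixation, SRB staining, absorbance at 515 nm. Result given as percent growth of treated cells relative to untreated control.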

M14 = experiment: Cytotoxicity against human M14 cells assessed as cell growth at 10^-5 M after 48 hrs by SRB assay; assay type: functional; conditions: M14, 48 h, read-out: Activity; summary of the method: as §1
SNB-75 = experiment: Cytotoxicity against human SNB75 cells assessed as cell growth at 10^-5 M after 48 hrs by SRB assay; assay type: functional; conditions: SNB-75, 48 h, read-out: Activity
Summary of the method: (§2)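 NCI 60-panel single-dose primary screen at 10^-5 M. Cells are grown in RPMI 1640 with 5% FBS and 2 mM L-glutamine and preincubated 24 h at 37 °C. Drug exposure is 48 h. Cells are TCA-fixed, stained with SRB and absorbance is read at 515 nm. Results are reported as percent growth of treated cells versus untreated controls, corrected using time-zero plates.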

SF-539 = experiment: Cytotoxicity against human SF539 cells assessed as cell growth at 10^-5 M after 48 hrs by SRB assay; assay type: functional; conditions: SF-539, 48 h, read-out: Activity; summary of the method: as §2
SF-295 = experiment: Cytotoxicity against human SF295 cells assessed as cell growth at 10^-5 M after 48 hrs by SRB assay; assay type: functional; conditions: SF-295, 48 h, read-out: Activity; summary of the method: as §2
SF-268 = experiment: Cytotoxicity against human SF268 cells assessed as cell growth at 10^-5 M after 48 hrs by SRB assay; assay type: functional; conditions: SF-268, 48 h, read-out: Activity; summary of the method: as §2
KM12 = experiment: Cytotoxicity against human KM12 cells assessed as cell growth at 10^-5 M after 48 hrs by SRB assay; assay type: functional; conditions: KM12, 48 h, read-out: Activity; summary of the method: as §1
HT-29 = experiment: Cytotoxicity against human HT-29 cells assessed as cell growth at 10^-5 M after 48 hrs by SRB assay; assay type: functional; conditions: HT-29, 48 h, read-out: Activity; summary of the method: as §1
HCT-116 = experiment: Cytotoxicity against human HCT116 cells assessed as cell growth at 10^-5 M after 48 hrs by SRB assay; assay type: functional; conditions: HCT-116, 48 h, read-out: Activity; summary of the method: as §1
NCI-H522 = experiment: Cytotoxicity against human NCI-H522 cells assessed as cell growth at 10^-5 M after 48 hrs by SRB assay; assay type: functional; conditions: NCI-H522, 48 h, read-out: Activity; summary of the method: as §2
COLO 205 = experiment: Cytotoxicity against human COLO205 cells assessed as cell growth at 10^-5 M after 48 hrs by SRB assay; assay type: functional; conditions: COLO 205, 48 h, read-out: Activity; summary of the method: as §1
NCI-H460 = experiment: Cytotoxicity against human NCI-H460 cells assessed as cell growth at 10^-5 M after 48 hrs by SRB assay; assay type: functional; conditions: NCI-H460, 48 h, read-out: Activity; summary of the method: as §2
NCI-H322M = experiment: Cytotoxicity against human NCI-H322M cells assessed as cell growth at 10^-5 M after 48 hrs by SRB assay; assay type: functional; conditions: read-out: Activity; summary of the method: as §2
NCI-H23 = experiment: Cytotoxicity against human NCI-H23 cells assessed as cell growth at 10^-5 M after 48 hrs by SRB assay; assay type: functional; conditions: NCI-H23, 48 h, read-out: Activity; summary of the method: as §2
HOP-62 = experiment: Cytotoxicity against human HOP62 cells assessed as cell growth at 10^-5 M after 48 hrs by SRB assay; assay type: functional; conditions: HOP-62, 48 h, read-out: Activity; summary of the method: as §1
RPMI-8226 = experiment: Cytotoxicity against human RPMI8226 cells assessed as cell growth at 10^-5 M after 48 hrs by SRB assay; assay type: functional; conditions: RPMI-8226, 48 h, read-out: Activity; summary of the method: as §2
K562 = experiment: Cytotoxicity against human K562 cells assessed as cell growth at 10^-5 M after 48 hrs by SRB assay; assay type: functional; conditions: K562, 48 h, read-out: Activity; summary of the method: as §1
CCRF-CEM = experiment: Cytotoxicity against human CCRF-CEM cells assessed as cell growth at 10^-5 M after 48 hrs by SRB assay; assay type: functional; conditions: read-out: Activity; summary of the method: as §1
T47D = experiment: Cytotoxicity against human T47D cells assessed as cell growth at 10^-5 M after 48 hrs by SRB assay; assay type: functional; conditions: read-out: Activity
Summary of the method: (§3)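 NCI primary single-dose screen at 10^-5 M. Cells grown in RPMI 1640 with 5% FBS and 2 mM L-glutamine, given 24 h before drug addition, then 48 h exposure at 37 °C, 5% CO2. Cells TCA-fixed, stained with SRB, read at 515 nm. Reported as percent growth of treated cells relative to untreated controls.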

BT-549 = experiment: Cytotoxicity against human BT549 cells assessed as cell growth at 10^-5 M after 48 hrs by SRB assay; assay type: functional; conditions: BT-549, 48 h, read-out: Activity; summary of the method: as §1
MCF7 = experiment: Cytotoxicity against human MCF7 cells assessed as cell growth at 10^-5 M after 48 hrs by SRB assay; assay type: functional; conditions: MCF7, 48 h, read-out: Activity; summary of the method: as §1
DU-145 = experiment: Cytotoxicity against human DU145 cells assessed as cell growth at 10^-5 M after 48 hrs by SRB assay; assay type: functional; conditions: DU-145, 48 h, read-out: Activity; summary of the method: as §1
PC-3 = experiment: Cytotoxicity against human PC3 cells assessed as cell growth at 10^-5 M after 48 hrs by SRB assay; assay type: functional; conditions: PC-3, 48 h, read-out: Activity; summary of the method: as §2
SN12C = experiment: Cytotoxicity against human SN12C cells assessed as cell growth at 10^-5 M after 48 hrs by SRB assay; assay type: functional; conditions: read-out: Activity; summary of the method: as §2
RXF 393 = experiment: Cytotoxicity against human RXF393 cells assessed as cell growth at 10^-5 M after 48 hrs by SRB assay; assay type: functional; conditions: RXF 393, 48 h, read-out: Activity; summary of the method: as §2
CAKI-1 = experiment: Cytotoxicity against human Caki1 cells assessed as cell growth at 10^-5 M after 48 hrs by SRB assay; assay type: functional; conditions: CAKI-1, 48 h, read-out: Activity; summary of the method: as §1
SK-OV-3 = experiment: Cytotoxicity against human SKOV3 cells assessed as cell growth at 10^-5 M after 48 hrs by SRB assay; assay type: functional; conditions: SK-OV-3, 48 h, read-out: Activity; summary of the method: as §2
OVCAR-8 = experiment: Cytotoxicity against human OVCAR8 cells assessed as cell growth at 10^-5 M after 48 hrs by SRB assay; assay type: functional; conditions: OVCAR-8, 48 h, read-out: Activity; summary of the method: as §2
IGROV-1 = experiment: Cytotoxicity against human IGROV1 cells assessed as cell growth at 10^-5 M after 48 hrs by SRB assay; assay type: functional; conditions: IGROV-1, 48 h, read-out: Activity; summary of the method: as §1
UACC-257 = experiment: Cytotoxicity against human UACC257 cells assessed as cell growth at 10^-5 M after 48 hrs by SRB assay; assay type: functional; conditions: UACC-257, 48 h, read-out: Activity; summary of the method: as §3
UACC-62 = experiment: Cytotoxicity against human UACC62 cells assessed as cell growth at 10^-5 M after 48 hrs by SRB assay; assay type: functional; conditions: UACC-62, 48 h, read-out: Activity; summary of the method: as §3
[1] = target: Epidermal growth factor receptor (Homo sapiens, UniProt P00533); conditions: at 10 µM;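 also: EGFR tyrosine kinase activity on a poly(Glu,Tyr) substrate, read out by Kinase-Glo Plus luminescence after a 40 min reaction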
Chain of Epidermal growth factor receptor (P00533 whole entry): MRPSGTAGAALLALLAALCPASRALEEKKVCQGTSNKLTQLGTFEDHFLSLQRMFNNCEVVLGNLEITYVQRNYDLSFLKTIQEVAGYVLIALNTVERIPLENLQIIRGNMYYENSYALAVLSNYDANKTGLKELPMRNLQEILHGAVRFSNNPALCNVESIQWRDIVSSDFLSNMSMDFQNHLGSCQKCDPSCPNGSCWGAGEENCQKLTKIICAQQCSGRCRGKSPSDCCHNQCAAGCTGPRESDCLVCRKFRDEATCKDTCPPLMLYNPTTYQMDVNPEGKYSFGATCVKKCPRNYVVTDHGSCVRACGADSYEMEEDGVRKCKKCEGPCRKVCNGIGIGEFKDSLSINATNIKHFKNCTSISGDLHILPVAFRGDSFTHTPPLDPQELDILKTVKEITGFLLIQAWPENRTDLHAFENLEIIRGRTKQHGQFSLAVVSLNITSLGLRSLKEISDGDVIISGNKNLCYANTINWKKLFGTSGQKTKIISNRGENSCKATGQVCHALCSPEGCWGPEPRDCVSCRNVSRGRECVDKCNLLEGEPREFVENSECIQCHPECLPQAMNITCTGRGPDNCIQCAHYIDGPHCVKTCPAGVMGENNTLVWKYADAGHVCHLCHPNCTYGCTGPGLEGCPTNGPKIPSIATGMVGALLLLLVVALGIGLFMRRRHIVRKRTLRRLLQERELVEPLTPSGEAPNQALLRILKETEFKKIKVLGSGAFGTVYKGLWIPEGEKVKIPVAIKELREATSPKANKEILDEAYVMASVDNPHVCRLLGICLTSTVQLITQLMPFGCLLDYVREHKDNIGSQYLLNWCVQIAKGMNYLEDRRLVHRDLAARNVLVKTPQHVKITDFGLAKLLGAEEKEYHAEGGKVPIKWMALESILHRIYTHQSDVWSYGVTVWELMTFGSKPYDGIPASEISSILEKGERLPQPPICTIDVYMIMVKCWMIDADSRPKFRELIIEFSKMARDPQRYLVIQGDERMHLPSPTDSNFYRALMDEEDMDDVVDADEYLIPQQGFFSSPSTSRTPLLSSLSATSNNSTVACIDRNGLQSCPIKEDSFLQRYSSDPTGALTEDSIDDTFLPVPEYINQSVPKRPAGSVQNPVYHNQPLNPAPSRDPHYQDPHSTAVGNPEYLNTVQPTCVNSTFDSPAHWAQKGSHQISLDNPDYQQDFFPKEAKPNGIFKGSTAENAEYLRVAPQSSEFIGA

| Compound | growth at 10 µM (MDA-MB-435) | growth at 10 µM (M14) | growth at 10 µM (SNB-75) | growth at 10 µM (SF-539) | growth at 10 µM (SF-295) | growth at 10 µM (SF-268) | growth at 10 µM (KM12) | growth at 10 µM (HT-29) | growth at 10 µM (HCT-116) | growth at 10 µM (NCI-H522) | growth at 10 µM (COLO 205) | growth at 10 µM (NCI-H460) | growth at 10 µM (NCI-H322M) | growth at 10 µM (NCI-H23) | growth at 10 µM (HOP-62) | growth at 10 µM (RPMI-8226) | growth at 10 µM (K562) | growth at 10 µM (CCRF-CEM) | growth at 10 µM (T47D) | growth at 10 µM (BT-549) | further results |
| --- | --- | --- | --- | --- | --- | --- | --- | --- | --- | --- | --- | --- | --- | --- | --- | --- | --- | --- | --- | --- | --- |
| CCOC(=O)/C(C#N)=C\Nc1ccc2ncnc(Nc3ccc(Cl)cc3)c2c1 | 70.5% | 106% | 86.3% | 103% | 74.3% | 76.1% | 74% | 86.3% | 84.5% | 79.8% | 102% | 70% | 22.6% | 92.5% | 107% | 62.9% | 61.4% | 50.1% | 72.7% | 76.1% | growth at 10 µM (MCF7): 111%; growth at 10 µM (DU-145): 49.2%; growth at 10 µM (PC-3): 60.6%; growth at 10 µM (SN12C): 87%; growth at 10 µM (RXF 393): 83.2%; growth at 10 µM (CAKI-1): 32.6%; growth at 10 µM (SK-OV-3): 85%; growth at 10 µM (OVCAR-8): 83.3%; growth at 10 µM (IGROV-1): 52.4%; growth at 10 µM (UACC-257): 108%; growth at 10 µM (UACC-62): 103%; inhibition [1]: 100% |
| NC(=O)Nc1ccc2ncnc(Nc3ccc(Cl)cc3)c2c1 | 97.8% | 107% | 95% | 95.7% | 90.7% | 79.7% | 98.5% | 91.6% | 96.4% | 66.2% | 101% | 88% | 18% | 100% | 86.2% | 101% | 71.4% | 96% | 61.6% | 92.4% | growth at 10 µM (MCF7): 86.5%; growth at 10 µM (DU-145): 52%; growth at 10 µM (PC-3): 79%; growth at 10 µM (SN12C): 81.9%; growth at 10 µM (RXF 393): 93.7%; growth at 10 µM (CAKI-1): 40.1%; growth at 10 µM (SK-OV-3): 30.2%; growth at 10 µM (OVCAR-8): 89.5%; growth at 10 µM (IGROV-1): 61%; growth at 10 µM (UACC-257): 100%; growth at 10 µM (UACC-62): 87.9%; inhibition [1]: 100% |
| CCOC(=O)/C(C#N)=C\Nc1ccc2ncnc(Nc3ccccc3Cl)c2c1 | 100% | 119% | 87.2% | 111% | 102% | 106% | 88.5% | 100% | 113% | 107% | 110% | 98.7% | 47% | 103% | 99.1% | 84.3% | 88.6% | 93.1% | 77.6% | 112% | growth at 10 µM (MCF7): 110%; growth at 10 µM (DU-145): 62.1%; growth at 10 µM (PC-3): 98.8%; growth at 10 µM (SN12C): 98.8%; growth at 10 µM (RXF 393): 91.7%; growth at 10 µM (CAKI-1): 45%; growth at 10 µM (SK-OV-3): 107%; growth at 10 µM (OVCAR-8): 105%; growth at 10 µM (IGROV-1): 79.7%; growth at 10 µM (UACC-257): 120%; growth at 10 µM (UACC-62): 107%; inhibition [1]: 94% |
| CCOC(=O)/C(C#N)=C\Nc1ccc2ncnc(Nc3ccc(Cl)cc3Cl)c2c1 | 75.7% | 106% | 91.3% | 92.7% | 82.2% | 73% | 79.1% | 79.4% | 92.9% | 95.8% | 108% | 84.8% | 75.7% | 99.5% | 101% | 79.5% | 59.7% | 70.9% | 58.6% | 89.6% | growth at 10 µM (MCF7): 87.6%; growth at 10 µM (DU-145): 55.9%; growth at 10 µM (PC-3): 59.3%; growth at 10 µM (SN12C): 89.5%; growth at 10 µM (RXF 393): 77%; growth at 10 µM (CAKI-1): 39%; growth at 10 µM (SK-OV-3): 97%; growth at 10 µM (OVCAR-8): 87%; growth at 10 µM (IGROV-1): 55%; growth at 10 µM (UACC-257): 97.2%; growth at 10 µM (UACC-62): 90%; inhibition [1]: 92% |

Source: ChEMBL document CHEMBL2346534, “Design, synthesis and in vitro anti-proliferative activity of 4,6-quinazolinediamines as potent EGFR-TK inhibitors” (Eur J Med Chem, 2013)
